Measurements reported in PubChem BioAssay.
The source made the active and inactive calls.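 Rule for the calls, unless noted: active = viability at or below 30% in both replicate assays; inconclusive = viability at or below 30% in just one of the two assays; inactive = the rest.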

Tests used:
[1] = reducers of endogenous Her2 protein level, primary screen, SKBR3 breast tumor cells, AlphaScreen, ATP viability (AID 461;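 active = Her2 level under about 52% in both replicate screens, with viability over 70% of control, limit read from the data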;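 for Her2 level: lower value means less Her2 protein in the cells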;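 for viability: percent of carrier control wells set as 100% viability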); conditions: 18-24 h, measured here: SKBR3 viability, ATP luminescence, at 10 µM
[2] = biological target: Receptor tyrosine-protein kinase erbB-2 (Homo sapiens) (UniProt P04626); test: as above; conditions: 18-24 h, at 10 µM, stronger effect = lower value
[3] = SK-BR-3 cell growth inhibitors, pilot screen, 24 h, human (AID 572;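 active = viability at or below 10% of carrier control in both of two separate runs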;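 note: compound exposure lasted between 18 and 24 h rather than exactly 24 h; 100% = carrier-treated control wells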); conditions: SK-BR-3 viability, CellTiter-Glo luminescence, at 10 µM, stronger effect = lower value
[4] = HUVEC growth inhibition – cell-based, human, primary screen (AID 575); conditions: HUVEC proliferation, CellTiter-Glo luminescence, 72 h; at 10 µM; stronger effect = lower value;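 note: 100% = median of untreated cell wells with 0.1% DMSO on each plate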
How it was run: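 material = primary HUVEC, no more than 12 passages | input = 1250 cells per well | controls = vehicle and MePR control wells | measured by = CTG luminescence | times = 72 h compound incubation | format = collagen-coated 384-well format | read-out = % viability vs DMSO wells | doses = single 10 µM dose, 0.1% DMSO, from 5x medium stock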

[5] = growth inhibitors of H69AR lung tumor, primary screen, human, duplicate replicates (AID 580;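 active = viability at or under a set limit in both replicates, limit being median viability minus 3 SD, cut at about 48% in these data, passing the limit was not always enough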;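 note: 100% = mean luminescence of untreated wells and 0% = no signal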); conditions: H69AR lung tumor cells viability, ATP luminescence, 72 h; at 10 µM; stronger effect = lower value
[6] = reversal of MRP1-mediated doxorubicin resistance, pilot screen, H69AR cells, doxorubicin co-treatment (AID 601;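 active = viability loss from added drug above about 55%, and viability with drug at most 40%, in both replicates, limit read from the data, passing the limit was not always enough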); conditions: CellTiter-Glo, 72 h, at 10 µM; for differential viability (reversal): stronger effect = higher value
[7] = 384-well plate pilot, post-Golgi transport modulator project, inhibition of yeast transport mutant growth (AID 636; in the data active = inhibition above about 31%); conditions: absorbance 615 nm, about 18 h, stronger effect = higher value
[8] = growth suppression of yeast trafficking mutant, preliminary HTS, modulators of trafficking downstream of Golgi apparatus project, 1536-format plate, OD 615 nm (AID 637; in the data active = inhibition above about 30%); conditions: yeast transport mutant growth, absorbance 615 nm, 18 h; stronger effect = higher value
[9] = H69AR cells + 2 uM doxorubicin, measured here: viability with 2 uM doxorubicin, stronger effect = lower value
[10] = H69AR cells, compound alone cytotoxicity

Sequence of Receptor tyrosine-protein kinase erbB-2 (Homo sapiens) (P04626 whole entry, looked up): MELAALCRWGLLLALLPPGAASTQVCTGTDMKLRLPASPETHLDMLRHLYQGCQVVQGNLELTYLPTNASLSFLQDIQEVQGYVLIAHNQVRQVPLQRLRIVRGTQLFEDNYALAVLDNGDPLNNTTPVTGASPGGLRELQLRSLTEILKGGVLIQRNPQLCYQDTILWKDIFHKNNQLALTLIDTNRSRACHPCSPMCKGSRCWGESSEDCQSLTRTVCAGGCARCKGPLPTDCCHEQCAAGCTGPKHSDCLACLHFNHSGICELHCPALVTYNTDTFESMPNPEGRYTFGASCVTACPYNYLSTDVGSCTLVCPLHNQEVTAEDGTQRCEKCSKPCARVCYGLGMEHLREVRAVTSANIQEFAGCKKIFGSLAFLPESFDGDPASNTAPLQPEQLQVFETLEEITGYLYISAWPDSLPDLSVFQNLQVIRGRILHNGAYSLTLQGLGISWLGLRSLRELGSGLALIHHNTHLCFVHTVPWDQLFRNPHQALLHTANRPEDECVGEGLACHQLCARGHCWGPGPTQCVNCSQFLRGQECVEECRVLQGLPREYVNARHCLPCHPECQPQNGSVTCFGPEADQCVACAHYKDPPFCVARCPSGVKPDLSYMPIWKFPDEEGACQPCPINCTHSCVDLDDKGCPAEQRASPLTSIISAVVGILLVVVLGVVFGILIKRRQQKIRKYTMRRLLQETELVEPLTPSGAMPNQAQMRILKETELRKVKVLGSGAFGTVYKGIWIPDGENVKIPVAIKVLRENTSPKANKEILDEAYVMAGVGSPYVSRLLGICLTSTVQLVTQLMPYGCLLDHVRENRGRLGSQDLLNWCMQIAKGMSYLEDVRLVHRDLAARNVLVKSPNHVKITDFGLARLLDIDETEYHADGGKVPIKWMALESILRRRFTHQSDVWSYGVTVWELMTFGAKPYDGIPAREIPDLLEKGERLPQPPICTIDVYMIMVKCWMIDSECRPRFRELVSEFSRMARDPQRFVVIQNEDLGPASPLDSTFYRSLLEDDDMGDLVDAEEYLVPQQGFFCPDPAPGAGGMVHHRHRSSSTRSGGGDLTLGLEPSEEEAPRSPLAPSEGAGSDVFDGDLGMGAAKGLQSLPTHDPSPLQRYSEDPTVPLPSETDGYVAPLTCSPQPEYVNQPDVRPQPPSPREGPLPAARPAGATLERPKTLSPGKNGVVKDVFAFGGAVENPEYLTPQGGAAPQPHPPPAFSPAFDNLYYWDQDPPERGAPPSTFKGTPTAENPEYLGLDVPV

Structure (SMILES) | viability [1] | Her2 level [2] | viability [3] | viability [4] | viability [5] | differential viability (reversal) ([6]; H69AR cells + 2 uM doxorubicin) | viability [6, 9] | viability [6, 10] | inhibition [7] | inhibition [8]
COc1cc(Cn2c(-c3nonc3N)nc3ccccc32)ccc1C | 104% | 71.5% (inactive) | 104% (inactive) | 38.9% (inactive) | 17.8% (active) | -29.2% (inactive) | 47.1% | 17.8% | -3.92% (inactive) | 1.59% (inactive)
COc1cc(Nc2cc(C)nc3ncnn23)cc(OC)c1OC | 102% | 98.5% (inactive) | 102% (inactive) | 98.2% (inactive) | 100% (inactive) | 21% (inactive) | 79.3% | 100% | 1.6% (inactive) | -3.11% (inactive)
O=C(CN1C(=O)CCSc2ccccc21)Nc1ccc2c(c1)OCO2 | 124% | 85.5% (inactive) | 124% (inactive) | 97.6% (inactive) | 103% (inactive) | 0.09% (inactive) | 103% | 103% | -2.5% (inactive) | -4.13% (inactive)
CCn1c(SCC(=O)Nc2ccccc2F)nc2c(c1=O)SC(C)C2 (stereo not given) | 116% | 86.5% (inactive) | 116% (inactive) | 96.4% (inactive) | 95.3% (inactive) | 11.5% (inactive) | 83.8% | 95.3% | -6.03% (inactive) | 2.54% (inactive)
CO/C([O-])=N/c1c[n+](-c2ccc(C)cc2)no1 | 100% | 92.5% (inactive) | 100% (inactive) | 109% (inactive) | 90.5% (inactive) | -0.875% (inactive) | 91.3% | 90.5% | -6.49% (inactive) | 7.38% (inactive)
CCn1ncc(C2=NOC(C(=O)N3CCC(C(N)=O)CC3)C2)c1C (stereo not given) | 104% | 106% (inactive) | 104% (inactive) | 98.6% (inactive) | 101% (inactive) | -2.31% (inactive) | 103% | 101% | -1.05% (inactive) | 15.2% (inactive)
CCOc1ccccc1Nc1nnc(SCC(=O)N2CCCC2)s1 | 104% | 91.5% (inactive) | 104% (inactive) | 103% (inactive) | 101% (inactive) | 7.78% (inactive) | 92.8% | 101% | -3.12% (inactive) | -0.95% (inactive)
CCN1CCN(CCNC(=O)c2cn(C(C)c3ccccc3F)nn2)CC1 (stereo not given) | 122% | 98.5% (inactive) | 122% (inactive) | 82.3% (inactive) | 96.4% (inactive) | 8.63% (inactive) | 87.8% | 96.4% | -2.73% (inactive) | -4.6% (inactive)
O=C(CSc1ncnc2ccccc12)N1CCN(c2ccccc2)CC1 | 102% | 92.5% (inactive) | 102% (inactive) | 94.1% (inactive) | 82.7% (inactive) | 4.57% (inactive) | 78.1% | 82.7% | -1.05% (inactive) | -8.73% (inactive)
COc1cc(NC(=O)c2ccc(COCC(F)(F)F)o2)cc(OC)c1OC | 95% | 84% (inactive) | 95% (inactive) | 92.8% (inactive) | 99.6% (inactive) | 20.1% (inactive) | 79.5% | 99.6% | -1.45% (inactive) | 2.58% (inactive)
Cc1nnc(NC(=O)CSc2nnc(-c3ccc(S(=O)(=O)N4CCCC4)cc3)n2C)s1 | 93% | 88.5% (inactive) | 93% (inactive) | 104% (inactive) | 99% (inactive) | 6.45% (inactive) | 92.6% | 99% | -2.8% (inactive) | -2.1% (inactive)
CCS(=O)(=O)N1CCC(C(=O)NC2CCCCC2)CC1 | 113% | 99% (inactive) | 113% (inactive) | 92.7% (inactive) | 97.4% (inactive) | 11.3% (inactive) | 86.1% | 97.4% | 1.84% (inactive) | 3.28% (inactive)
COc1ccc2c(=O)c3c(=O)n(Cc4ccco4)c(-c4cc(OC)c(OC)c(OC)c4)nc3oc2c1 | 67% | 82.5% (inactive) | 67% (inactive) | 67.9% (inactive) | 36.1% (active) | -1.67% (inactive) | 37.8% | 36.1% | -2.53% (inactive) | -10% (inactive)
Cc1ccc2[nH]c(=O)c(CN(CCCO)S(=O)(=O)c3c(C)ccc4nsnc34)cc2c1 | 91% | 92.5% (inactive) | 91% (inactive) | 95.1% (inactive) | 96.8% (inactive) | 4.04% (inactive) | 92.8% | 96.8% | -1.18% (inactive) | -4.44% (inactive)
Cc1sc2ncnc(SCC(=O)N3CCCC3)c2c1C | 124% | 95.5% (inactive) | 124% (inactive) | 78.1% (inactive) | 93% (inactive) | 9.69% (inactive) | 83.3% | 93% | -2.08% (inactive) | 6.39% (inactive)
